Key:
[1] = target: T1, Histone-lysine N-methyltransferase EHMT2 (Homo sapiens, UniProt Q96KQ7); experiment: Inhibition of G9a (unknown origin) using biotinylated-histone H3 (1 to 21 residues)/S-adenosyl-methionine as substrate/methyl donor after 3 hrs by AlphaScreen assay
T1 sequence (Q96KQ7 whole entry): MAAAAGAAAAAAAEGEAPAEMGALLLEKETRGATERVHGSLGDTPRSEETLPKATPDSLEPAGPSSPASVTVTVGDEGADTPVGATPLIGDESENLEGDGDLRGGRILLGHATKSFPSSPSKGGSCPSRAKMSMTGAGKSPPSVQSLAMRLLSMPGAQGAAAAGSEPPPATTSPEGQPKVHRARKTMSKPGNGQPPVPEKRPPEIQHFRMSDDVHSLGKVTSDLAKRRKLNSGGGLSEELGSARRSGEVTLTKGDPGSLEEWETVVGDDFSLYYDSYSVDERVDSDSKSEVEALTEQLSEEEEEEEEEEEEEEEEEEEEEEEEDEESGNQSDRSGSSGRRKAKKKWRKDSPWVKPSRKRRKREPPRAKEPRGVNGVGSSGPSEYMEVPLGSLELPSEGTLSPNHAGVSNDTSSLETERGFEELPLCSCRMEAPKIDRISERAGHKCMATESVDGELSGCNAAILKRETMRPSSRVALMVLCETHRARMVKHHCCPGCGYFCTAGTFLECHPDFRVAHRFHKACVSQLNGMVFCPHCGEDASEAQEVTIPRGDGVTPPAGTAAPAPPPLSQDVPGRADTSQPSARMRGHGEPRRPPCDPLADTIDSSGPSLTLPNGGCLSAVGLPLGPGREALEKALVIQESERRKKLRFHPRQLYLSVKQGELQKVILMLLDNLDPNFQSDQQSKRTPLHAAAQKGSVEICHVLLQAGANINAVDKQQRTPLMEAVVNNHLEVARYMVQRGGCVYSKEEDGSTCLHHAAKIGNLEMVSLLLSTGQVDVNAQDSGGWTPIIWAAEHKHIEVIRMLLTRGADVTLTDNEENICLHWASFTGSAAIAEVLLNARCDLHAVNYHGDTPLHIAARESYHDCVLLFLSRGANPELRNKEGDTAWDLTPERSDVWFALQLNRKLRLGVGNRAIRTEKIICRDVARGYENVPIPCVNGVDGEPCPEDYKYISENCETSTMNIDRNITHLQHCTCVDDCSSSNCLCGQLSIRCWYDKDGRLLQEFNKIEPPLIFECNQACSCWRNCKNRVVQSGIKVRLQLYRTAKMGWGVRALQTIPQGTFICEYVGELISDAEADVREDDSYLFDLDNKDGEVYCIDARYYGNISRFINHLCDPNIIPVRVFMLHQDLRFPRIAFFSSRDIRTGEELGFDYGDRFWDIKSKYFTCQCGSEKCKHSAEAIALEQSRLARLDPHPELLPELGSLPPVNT
In short: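 AlphaScreen G9a assay. Compounds were first screened at 10 µM. IC50 came from concentration-response curves of ten escalating concentrations (0.1 nM–10 µM), using two independent experiments, reported as mean ± SD.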

[2] = Antiproliferative activity against human HCT116 cells assessed as inhibition of cell viability after 72 hrs by MTT assay; format: functional, cell-based; conditions: HCT-116, 72 h
[3] = Antiproliferative activity against human MCF7 cells assessed as inhibition of cell viability after 72 hrs by MTT assay; format: functional, cell-based; conditions: MCF7, 72 h
[4] = Antiproliferative activity against human HepG2 cells assessed as inhibition of cell viability after 72 hrs by MTT assay; format: functional, cell-based; conditions: HepG2, 72 h
[5] = target: T1, Histone-lysine N-methyltransferase EHMT2; experiment: Inhibition of G9a (unknown origin)

SMILES	IC50 [1] [µM]	IC50 [2] [µM]	IC50 [3] [µM]	IC50 [4] [µM]	EC50 [5] [µM]
CN(C)CCNc1cc(N2CCN(C)CC2)c2noc3c2c1C(=O)c1ccccc1-3	4.84	18.2	10.8	28.6	–
CCN1CCN(c2cc(NCCN3CCCC3)c3c4c(onc24)-c2ccccc2C3=O)CC1	3.48	4.34	20.8	8.32	–
O=C1c2ccccc2-c2onc3c(N4CCN(c5ccccc5)CC4)cc(NCCN4CCCCC4)c1c23	2.68	5.32	1.22	10.4	–
CN1CCCN(c2cc(NCCN3CCCC3)c3c4c(onc24)-c2ccccc2C3=O)CC1	3.96	3.2	8.26	9.35	–
CN(C)CCNc1cc(N2CCCCC2)c2noc3c2c1C(=O)c1ccccc1-3	3.75	25.4	10.3	15.6	–
CCN1CCN(c2cc(Nc3ccccc3F)c3c4c(onc24)-c2ccccc2C3=O)CC1	–	> 200	> 200	> 200	–
COC(=O)c1ccc2c(c1)nc(NC(=O)c1ccccc1)n2CCCc1ccccc1	–	–	–	–	5
O=C1c2ccccc2-c2onc3c(N4CCN(c5ccccc5)CC4)cc(NCCN4CCCC4)c1c23	3.22	4.28	3.77	10.8	–
O=C1c2ccccc2-c2onc3c(N4CCN(c5ncccn5)CC4)cc(NCCN4CCCC4)c1c23	4.57	3.36	4.06	3.1	–
CN1CCN(c2cc(NCCN3CCCCC3)c3c4c(onc24)-c2ccccc2C3=O)CC1	1.87	4.56	8.37	8.34	–
CN(C)c1cc(NCCCN2CCCC2)c2c3c(onc13)-c1ccccc1C2=O	2.98	11.3	8.61	16.9	–
CCN1CCN(c2cc(Nc3ccc(C)cc3)c3c4c(onc24)-c2ccccc2C3=O)CC1	–	> 200	> 200	> 200	–
CCN1CCN(c2cc(Nc3ccc(OC)cc3)c3c4c(onc24)-c2ccccc2C3=O)CC1	–	> 200	> 200	> 200	–
COc1ccc(Nc2cc(N3CCN(C)CC3)c3noc4c3c2C(=O)c2ccccc2-4)cc1	39.2	140	> 200	> 200	–
CN(C)CCNc1cc(N2CCCC2)c2noc3c2c1C(=O)c1ccccc1-3	5.97	52.9	17.6	20.5	–
CN(C)CCNc1cc(N2CCN(c3ncccn3)CC2)c2noc3c2c1C(=O)c1ccccc1-3	3.84	4.39	4.31	9.14	–
COc1cc2c(NC3CCN(C(C)C)CC3)nc(C3CCCCC3)nc2cc1OCCCN1CCCC1	–	3.35	6.99	3.7	–
CN1CCN(c2cc(NCCN3CCCC3)c3c4c(onc24)-c2ccccc2C3=O)CC1	6.89	6.23	13.9	27.8	–
COc1ccc(Nc2cc(N3CCCC3)c3noc4c3c2C(=O)c2ccccc2-4)cc1	–	> 200	> 200	66.7	–
O=C1c2ccccc2-c2onc3c(N4CCCC4)cc(NCCN4CCCC4)c1c23	1.22	7.46	10.8	24.9	–
CN(C)CCNc1cc(N(C)C)c2noc3c2c1C(=O)c1ccccc1-3	3.47	30.7	16.6	12.3	–
CN1CCCN(c2cc(NCCN3CCCCC3)c3c4c(onc24)-c2ccccc2C3=O)CC1	2.49	3.96	5.08	6.21	–
CN(C)c1cc(NCCN2CCCC2)c2c3c(onc13)-c1ccccc1C2=O	3.87	6.99	28	24.9	–

Source: ChEMBL document CHEMBL3856284, “Discovery, design and synthesis of 6H-anthra[1,9-cd]isoxazol-6-one scaffold as G9a inhibitor through a combination of shape-based virtual screening and structure-based molecular modification” (Bioorg Med Chem, 2016)
